The list is not random: actives were taken first. Their share in the collection is about 3.8%.
SIRT5 inh: sirtuin-5 (human) deacylase inhibition | Q9NXA8 | inhibition, % at 15 µM | AID 652115 | 1.1% of 330,000 active | Purified SirT5, succinyl-peptide AMC, trypsin-coupled fluorescence; in the data active = inhibition above about 15%; inconclusive = no clear call, values can overlap the other calls
Target sequence (Q9NXA8 whole entry, looked up): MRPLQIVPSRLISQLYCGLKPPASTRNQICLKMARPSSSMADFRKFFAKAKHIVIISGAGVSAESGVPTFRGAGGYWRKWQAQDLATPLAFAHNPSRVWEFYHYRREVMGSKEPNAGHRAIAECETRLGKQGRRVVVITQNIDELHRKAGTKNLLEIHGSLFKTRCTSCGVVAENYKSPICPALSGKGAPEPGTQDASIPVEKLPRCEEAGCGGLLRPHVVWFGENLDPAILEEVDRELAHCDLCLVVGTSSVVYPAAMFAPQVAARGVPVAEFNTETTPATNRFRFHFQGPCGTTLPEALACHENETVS
DENV2 CPE: protects cells from dengue virus 2 cytopathic effect. 1.7% of 350,000 active. DENV2-infected cells, cytopathic effect rescue, plate reader. AID 651640. CPE inhibition, % at 9.99 µM; in the data active = CPE inhibition above about 20%, passing the limit was not always enough; inconclusive = no clear call, values can overlap the other calls; tested in BHK-21 cells;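 also: 0% = median of neutral control wells and 100% = median of positive control wells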
Xi reactivation: activators of X-chromosome reactivation in mouse fibroblasts; XiGFP mouse fibroblasts, % GFP-positive cells imaging, 3 d; cells co-treated with 5-aza-dC sensitizer; scaled so ellipticine positive control = 100%; activation, % at 7.58 µM; 0.055% of 360,000 active; AID 743238;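 active = mean normalized replicate activation at least 10% and every replicate at or above 10%; inconclusive = only one of the two criteria met; inactive = mean below 10% and not all replicates reach 10%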;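 also: 0% = median of on-plate neutral control wells and 100% = ellipticine 6 µM median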
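material = 68-5-11 XiGFP fibroblast line | medium = DMEM plus 5-aza-dC sensitizer | schedule = 3 days compound exposure | benchmarks = positive control ellipticine, 6 µM final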
ARNT-TACC3 inh: ARNT/TACC3 interaction disruption. 0.66% of 390,000 active. AlphaScreen His-ARNT PAS-B/GST-TACC3 binding, luminescence; TACC3 fragment carries E629A point mutation. Q9Y6A5. inhibition, % at 9.99 µM;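 active = mean inhibition of replicates at least 50% and at least half of replicates each reaching 50%; inconclusive = half or more replicates reach 50% but mean below 50%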;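 also: 0% = complete ARNT plus TACC3 wells and 100% = ARNT alone without TACC3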
FGF22 binding: shifts melting point of recombinant human FGF22 | Q9HCT0 | recombinant FGF22 thermal shift, SYPRO orange fluorescence; percent of sucrose octasulfate shift, DMSO zero | activity (Tm shift, normalised), % at 9.99 µM | 1.5% of 340,000 active;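 active = mean Tm shift, scaled 0 neutral to 100 positive control, at about 1.3% or above, every replicate too, limit read from the data; inconclusive = no clear call, values can overlap the other calls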
Target sequence (Q9HCT0 whole entry, looked up): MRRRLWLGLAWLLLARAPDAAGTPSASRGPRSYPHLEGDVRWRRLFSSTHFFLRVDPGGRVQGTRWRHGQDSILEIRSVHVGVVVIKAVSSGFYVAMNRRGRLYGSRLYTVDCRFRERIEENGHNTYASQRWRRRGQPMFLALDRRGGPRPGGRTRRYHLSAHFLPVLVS
FN deposition inh: fibronectin deposition inhibition. AH1F fibroblasts, Alexa488-fibronectin deposition fluorescence, overnight. inhibition, % at 12.6 µM. 0.086% of 350,000 active;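 active = mean inhibition across replicates of 30% or more, regardless of how many single replicates reach that level; inconclusive = mean under 30% yet at least half of replicates reach 30%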;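 also: positive control wells lacked labelled fibronectin entirely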
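Measured by – fluorescence 485/525 nm · System – AH1F fibroblast monolayer, labelled fibronectin deposition · Amount – 10000 cells per well · Buffer or medium – serum-reduced DMEM (2% serum) · Doses – single dose, pinned · Also added – fluorescent fibronectin at 24 nM final · Schedule – 1 h cell attachment, overnight exposure to compound and label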
The depositor's hits bear a star; ? = inconclusive; / = no result given; ! = not active in a repeat.

SMILES	SIRT5 inh	DENV2 CPE	Xi reactivation	ARNT-TACC3 inh	FGF22 binding	FN deposition inh
C[C@@H](NC(=O)C[C@H]1C[C@@H]2c3cc(NS(C)(=O)=O)ccc3O[C@@H]2[C@@H](CO)O1)c1ccccc1	6	15	0	-8	0	/
O=S1(=O)N=C(N(CCO)/N=C/c2ccncc2)c2ccccc21	0	0	0	72*	0	-6
O=C(COc1ccc(S(=O)(=O)N2CCOCC2)cc1)NCCc1ccc(Cl)cc1	/	-7	0	/	43*	-2
COc1cccc(-c2cc(C(=O)NCC3CCCO3)c3cc(Br)cc(C)c3n2)c1 (configuration not stated)	17*	3	0	13	0	10
COc1ccc(C(NC(C)=O)c2ccc3cccnc3c2O)c(OC)c1 (configuration not stated)	/	/	/	64*	/	/
CN1C(=O)c2cc(NC(=O)Nc3ccc(Cl)cc3)ccc2OC[C@H]2O[C@@H](CC(=O)NCCN3CCCCC3)CC[C@@H]21	-2	-5	0	1	0	-6
C[C@H]1CN([C@@H](C)CO)C(=O)c2cc(NS(=O)(=O)c3ccccc3)ccc2O[C@H]1CN(C)Cc1ccc(-c2ccccc2)cc1	0	11	0	3	0	/
CCCN1[C@H](C(=O)OC)[C@@H](CO)[C@@H]2Cn3c(ccc(-c4cccc(OC)c4)c3=O)[C@@H]21	/	-3	0	7	0	-5
COc1ccccc1NCC(=O)N/N=C/c1c(O)ccc2ccccc12	5	15	0	6	0	7
COc1ccc(NC(=O)Nc2cccc3c2O[C@H](CN(C)C(=O)Nc2ccc(F)cc2)[C@@H](C)CN([C@H](C)CO)C3=O)cc1	4	3	0	17	-1	-4
CNC[C@H]1OCCCC[C@H](C)Oc2ccc(NC(=O)Nc3ccc(F)cc3)cc2C(=O)N([C@@H](C)CO)C[C@@H]1C	/	/	0	/	/	/
CCc1c(C2CC2)ncn1Cc1cccc(-c2ccccc2)c1	0	20*	0	/	0	-7
CCCCc1cn(C[C@H]2CC[C@@H]([C@@H]3CC[C@H](Cn4cc(CCCC)nn4)O3)O2)nn1	3	-2	0	-3	0	-3
COc1ccc(C(=O)N/C(=C\c2cn(C)c3ccccc23)C(=O)OCCN(C)C)cc1	3	-3	0	7	28*	-2
C[C@H](NC(=O)C[C@@H]1C=C[C@@H](NC(=O)CN2CCOCC2)[C@@H](CO)O1)c1ccccc1	27*!	?	0	-13	0	2
COc1ccc(S(=O)(=O)N(C)C[C@@H]2Oc3ccc(NC(=O)Nc4ccc(F)cc4)cc3C(=O)N([C@@H](C)CO)C[C@@H]2C)cc1	6	4	0	-2	1	/
C[C@H]1CCCCO[C@H](CN(C)S(=O)(=O)c2ccc(Cl)cc2)[C@@H](C)CN([C@@H](C)CO)C(=O)c2cc(NC(=O)CCC(F)(F)F)ccc2O1	9	11	0	3	0	-1
COc1ccccc1CC(=O)NC(=O)c1ccccc1O	-2	-1	0	-6	0	-1
O=C(NC1CCCC1)[C@H]1[C@H](CO)[C@H]2Cn3c(ccc(-c4cccnc4)c3=O)[C@H]2N1CC1CC1	7	-5	0	-2	0	/
O=C(Nc1ccc(-c2ccccc2)cc1)[C@@H]1[C@@H](CO)[C@@H]2Cn3c(cccc3=O)[C@@H]2N1CC1CCCC1	15*	15	0	/	0	/
O=C(NNC(=O)c1n[nH]c(=O)c2ccccc12)c1ccc(Br)cc1	-7	0	0	-6	0	7
CNC[C@H]1Oc2c(NC(=O)c3ccc(-c4nccs4)cc3)cccc2C(=O)N([C@H](C)CO)C[C@H]1C	28*	41*	0	10	0	7
CCC(=O)OCCNc1cc(Sc2nc3ccccc3[nH]2)c2nonc2c1[N+](=O)[O-]	/	/	16*	1	/	10
Cc1cnc(C(=O)OCC(=O)NC23CC4CC(CC(C4)C2)C3)cn1	1	-6	/	-11	0	/
CCn1c(-c2cccs2)nc2ccccc21	/	/	/	0	/	/
SMILES	SIRT5 inh	DENV2 CPE	Xi reactivation	ARNT-TACC3 inh	FGF22 binding	FN deposition inh
CC(=O)N(C)C[C@H]1Oc2ncc(C#C[C@H](C)O)cc2C(=O)N([C@@H](C)CO)C[C@H]1C	6	3	-1	-3	1	12
Cc1c(CN2CCCC(CO)(Cc3cccc(Cl)c3)C2)cnn1C (configuration not stated)	-6	10	0	1	43*	-4
COc1cccc(-c2cc(=O)[nH][nH]2)c1	-1	-5	0	2	0	-3
Cc1ccc(NC(=S)NN2CCN(C)CC2)c(C)c1	-4	-2	0	/	43*	5
COc1ccc(OC)c(S(=O)(=O)N2CCN(c3ncccn3)CC2)c1	-6	-1	0	-5	0	-4
CCCNC(=O)N1C[C@H](O)COC[C@@H]2O[C@@H](CC(=O)N3CCOCC3)CC[C@H]21	0	108*	0	-18	0	-3
O=C(C[C@@H]1CC[C@@H]2[C@H](COC[C@@H](O)CN2C(=O)c2ccc3c(c2)OCO3)O1)NCCN1CCCC1	1	-4	0	/	/	6
O=S(=O)(Nn1cnnc1)c1ccc2ccccc2c1	1	8	0	-13	43*	-6
O=C(COC(=O)CNC(=O)c1ccccc1F)NCCNC(=O)COC(=O)CNC(=O)c1ccccc1F	-2	?	0	-5	0	-7
O=C(CSc1nnc(-c2ccccc2)n1-c1ccccc1)c1ccc[nH]1	/	/	0	-3	/	33*
Cc1c(N=N/C(C(=O)Nc2ccccc2)=C(/O)c2ccccc2)c(=O)n(-c2ccccc2)n1C	-2	-5	0	-5	0	3
O=C(NCc1ccccc1)/C(=C\c1cccc([N+](=O)[O-])c1)NC(=O)c1ccco1	-9	46*	0	/	0	-3

Screening results as filed in PubChem BioAssay.
